UCH37 DUB inh: inhibitors of human UCH37 deubiquitinase, primary screen, biochemical, Ub-AMC cleavage, fluorescence; Ubiquitin carboxyl-terminal hydrolase isozyme L5 (Homo sapiens), Q9Y5K5; purified proteasome/UCH37; inhibition, % (test concentration not listed); hit rate 0.33% among 330,000; AID 588478, 2011;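 active = mean inhibition over replicate wells above about 20%, limit read from the data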;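 note: 0% = compound-free wells with enzyme and 100% = wells lacking proteasome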
Target sequence (Q9Y5K5 whole entry, looked up): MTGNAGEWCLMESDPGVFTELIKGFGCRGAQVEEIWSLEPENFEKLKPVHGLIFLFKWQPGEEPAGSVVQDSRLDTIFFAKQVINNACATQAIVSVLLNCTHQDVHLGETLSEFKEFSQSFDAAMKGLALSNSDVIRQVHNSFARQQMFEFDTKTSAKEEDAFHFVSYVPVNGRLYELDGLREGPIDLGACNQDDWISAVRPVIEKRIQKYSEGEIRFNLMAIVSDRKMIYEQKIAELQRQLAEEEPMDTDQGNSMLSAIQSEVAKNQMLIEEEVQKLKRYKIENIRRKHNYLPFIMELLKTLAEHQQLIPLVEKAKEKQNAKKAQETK
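Material: human UCH37 enzyme supplied as purified proteasome complex. Measure: % inhibition of Ub-AMC cleavage fluorescence. Medium: pH 7.4 Tris-HCl (50 mM) with ovalbumin, ATP-MgCl2, DTT. Times: 30 min preincubation with enzyme, 25 min cleavage at room temperature. Detection: AMC fluorescence intensity at 355/460 nm.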
GRIN3A LBD mod: binders of NR3A ligand-binding domain, primary screen, biophysical, differential scanning fluorimetry, uHTS; Glutamate receptor ionotropic, NMDA 3A (GRIN3A) ligand-binding domain; NR3A LBD differential scanning fluorimetry, Tm shift; 0% = protein alone, 100% = glycine-bound protein; Tm shift relative to glycine control, % at 25 µM; hit rate 2.5% among 340,000;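 active = melting temperature shift of at least 10% of the positive control shift, at one fixed dose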
ATG4B inhibitor: ATG4B protease inhibitors, primary screen, biochemical, fluorescence, uHTS; Cysteine protease ATG4B (Homo sapiens), Q9Y4P1; ATG4B cleavage of LC3-PLA2, NBD-HPC fluorescence, 1 h; hit rate 0.51% among 340,000; inhibition, % at 8.33 µM; AID 504462, 2011; in the data active = inhibition above about 40%
Target sequence (Q9Y4P1 whole entry, looked up): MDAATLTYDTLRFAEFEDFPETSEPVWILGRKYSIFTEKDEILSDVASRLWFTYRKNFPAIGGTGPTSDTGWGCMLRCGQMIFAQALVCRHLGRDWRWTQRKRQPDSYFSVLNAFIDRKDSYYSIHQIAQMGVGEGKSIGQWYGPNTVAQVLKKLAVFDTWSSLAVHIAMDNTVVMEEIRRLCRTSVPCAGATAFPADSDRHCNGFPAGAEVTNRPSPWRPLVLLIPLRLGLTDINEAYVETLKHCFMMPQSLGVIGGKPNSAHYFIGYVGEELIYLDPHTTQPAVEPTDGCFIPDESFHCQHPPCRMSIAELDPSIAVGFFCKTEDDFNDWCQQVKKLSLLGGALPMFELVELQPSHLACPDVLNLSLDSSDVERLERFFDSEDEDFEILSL
SENP1 FRET inh: human SENP1 catalytic domain inhibitors, primary screen, biochemical, FRET, uHTS; Sentrin-specific protease 1 (Homo sapiens), Q9P0U3; recombinant SENP1 catalytic domain, CyPet-SUMO1-YPet FRET cleavage; inhibition, % at 10 µM; hit rate 0.21% among 360,000;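 active = inhibition at least 30% at 10 µM, raw YFP signal under a set limit, fluorescence ratio 0.5 to 1.5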;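 note: 0% = enzyme with DMSO and 100% = no enzyme wells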
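Test system: recombinant human SENP1 catalytic domain, His6-tagged / Medium: pH 8 Tris buffer with EDTA, NaCl, BME, BSA, NP40, catalase / Also added: SUMO1 FRET substrate flanked by Cypet and Ypet, 25 nM / Times: 50 min reaction at room temperature / Signal: FRET, CFP and YFP emission / Control set: no-enzyme low control and enzyme-plus-DMSO high control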
NadD inh: inhibitors of S. aureus NadD, primary screen, biochemical, colorimetric, uHTS; Nicotinate-nucleotide adenylyltransferase NadD (Staphylococcus aureus N315); purified NadD enzyme, colorimetric absorbance read-out; inhibition, % at 20 µM; hit rate 0.78% among 360,000; in the data active = inhibition above about 26%
* marks the source's active call; other numbers are inactive results; . = no result given. Hits are enriched below; roughly 3.6% of the tested compounds scored in any of these assays.

SMILES	UCH37 DUB inh	GRIN3A LBD mod	ATG4B inhibitor	SENP1 FRET inh	NadD inh
O=C(CN1C(=O)/C(=C/c2cccc(Br)c2)SC1=S)NC1=NCCS1	4.0	4.7	-11.3	2.4	34.2*
COc1cc([N+](=O)[O-])cc(/C=N/NC(=O)c2ccc(NC(=O)c3ccc(C)cc3)cc2)c1O	.	20.9*	-0.6	-28.1	82.4*
CC1=NN(c2nc(-c3ccc(C)cc3)cs2)C(=O)C1N=Nc1ccccc1O (stereo not drawn)	6.6	10.6*	11.1	7.9	29.0
COc1ccccc1C=NNC(=O)c1ccccc1NS(=O)(=O)c1ccc(C)cc1	-5.4	.	.	.	.
Oc1ccc2ccccc2c1C=NNc1ccccc1	-11.0	.	.	.	.
O=C(CNC(=O)c1cccc(Br)c1)NN=Cc1ccc[nH]1	0.4	.	.	.	.
COc1ccccc1NC(=O)CCN1C(=O)C2CC=C(Cl)CC2C1=O (stereo not drawn)	4.1	-4.6	-9.3	2.0	3.8
Cc1ccc(-c2cc(C(=O)NCCCn3ccnc3)c3cc(Br)ccc3n2)o1	-137.2	-3.8	-10.0	-8.7	49.1*
COc1cc(C=NNC(=O)c2ccc(F)cc2)ccc1OC(=O)c1ccco1	6.7	.	.	.	.
COc1ccc(NC(=O)c2ccc(-c3ccc([N+](=O)[O-])cc3)o2)cc1OC	7.3	14.4*	-23.7	4.2	-4.9
COc1ccccc1N1CCN(N=Cc2ccccc2)CC1	2.8	.	.	.	.
CC(C)=CCc1c(-c2ccc(O)cc2O)oc2c3c(cc(O)c2c1=O)OC(C)(C)C=C3	1.9	26.7*	13.3	.	.
CCCC1=C/C(=C/c2ccc(-c3ccccc3OC)o2)C(=O)O1	-70.3	-1.2	5.2	-29.4	39.8*
Cn1c(=O)c2[nH]c(SCCN3CCCCC3)nc2n(C)c1=S	1.5	15.1*	-6.7	1.6	-0.4
O=C(CCN1C(=O)/C(=C/c2ccc(Cl)cc2)SC1=S)Nc1cccc(C(=O)O)c1	7.2	-9.1	3.7	1.0	12.8
CCc1ccccc1NC(=O)Nc1cccc(F)c1	-1.6	-6.2	36.8	-0.9	-3.6
CCOC(=O)c1sc(NC(=O)c2ccccc2)cc1C	-52.0	4.3	-3.9	-2.0	-8.3
CC(=NNC(=O)CSc1nc(C)cc(C)n1)c1cccs1	-0.1	.	.	.	.
COc1cccc(/C=N/NC(=O)c2cc3cc([N+](=O)[O-])ccc3s2)c1O	.	12.3*	19.3	9.0	43.0*
O=C(NCc1csc2ccccc12)Nc1cc(Cl)cc(Cl)c1	3.6	21.2*	9.4	-0.5	2.2
CC(=NNC(=O)c1cccs1)c1ccc2ccccc2c1	-21.2	.	.	.	.
CCOc1ccc2ccccc2c1C=NNC(=O)OC	-31.1	.	.	.	.
O=C(CCCOC(=O)c1cccnc1Cl)c1ccc(Br)cc1	.	3.0	-6.8	0.8	-4.3
Cc1onc(-c2ccccc2)c1-c1nnc(COC(=O)c2ccc(O)cc2)o1	5.7	10.1*	-6.4	-0.1	-3.9
CCn1c(C)c(C(C)=O)c(NCc2ccccc2)nc1=S	5.0	13.7*	-4.2	-4.0	1.9
SMILES	UCH37 DUB inh	GRIN3A LBD mod	ATG4B inhibitor	SENP1 FRET inh	NadD inh
N#Cc1ccc(C=NNC(=O)CCc2ccc(S(=O)(=O)N3CCOCC3)cc2)cc1	0.1	.	.	.	.
Cc1cc[n+](CC(=O)c2ccc3c(c2)OCCO3)cc1	24.1*	-1.5	0.7	-0.1	-4.7
CC(C)NC(=O)c1cc(-n2cnnc2)ccc1Cl	-0.1	11.2*	-8.2	2.4	-5.8
Nc1nonc1-n1nnc(C(=O)N/N=C/c2ccc(OCc3ccccc3)cc2)c1COc1ccc(F)cc1	.	19.1*	3.4	-1.7	23.6
O=C(N/N=C\c1ccc(-c2ccc([N+](=O)[O-])cc2)o1)c1ccc2c(c1)OCO2	.	31.1*	-12.6	-23.3	17.3
COc1ccc(/C=N/NC(=O)c2[nH]nc3c2CCc2ccccc2-3)cc1OC	.	33.6*	-10.8	-0.8	8.3
Cc1ccc(S(=O)(=O)N=Nc2c(O)[nH]c3ccccc23)cc1	4.1	-1.6	-12.9	-0.2	-1.5
COc1ccc(C=NNc2nc3ccccc3s2)cc1	-2.9	33.1*	-11.1	-0.4	-1.3
O=C(NN=Cc1c(O)ccc2ccccc12)c1cccnc1	5.0	.	.	.	.
COc1ccc(NC(=O)CCN2C(=O)C3CC=C(Cl)CC3C2=O)cc1 (stereo not drawn)	5.7	31.6*	-0.4	2.7	0.0
CCN(c1ccccc1)S(=O)(=O)c1cc(C(=O)Nc2ccc(F)c(F)c2)ccc1F	4.6	10.5*	-1.8	1.2	-12.2
CCOc1ccc(C=Nn2cc(-c3ccccc3)[nH]c2=S)cc1	1.4	.	.	.	.
O=C(NN=Cc1ccc(C(F)(F)F)cc1)c1ccc(O)cc1	4.5	.	.	.	.
Cc1ccccc1N/N=C/c1ccc(C#N)cc1	.	17.6*	-9.4	-10.5	0.5
CC(=O)Nc1ccc2nc(NC(=O)COc3ccccc3C)sc2c1	2.3	23.2*	-12.2	0.1	-9.3
Cc1ccc(C=NNC(=O)C2COc3ccccc3O2)s1 (stereo not drawn)	2.6	.	.	.	.
O=C(O)c1ccc(COc2ccccc2[N+](=O)[O-])o1	0.7	-0.1	4.1	0.9	-5.9
O=C(Nc1ccc(F)cc1)c1oc2ccccc2c1NC(=O)C1CCCC1	1.5	13.1*	5.8	-1.1	-3.1
O=C1C2C(c3cccc(/C=C/c4ccccc4)c3)CC=CC2C(c2ccc(C(F)(F)F)cc2)N1Cc1ccccc1 (stereo not drawn)	-6.3	0.3	-6.3	-0.7	22.6
O=C(c1ccc(COc2ccc(Cl)cc2)o1)N1CCN(Cc2ccc3c(c2)OCO3)CC1	5.2	0.3	-2.9	1.9	1.7
CC(C(=O)Nc1ccccc1C(=O)O)n1c(C(F)(F)F)nc2ccccc21 (stereo not drawn)	1.4	0.7	-1.4	3.6	-2.0
O=C(Cc1ccc(F)cc1)NN=Cc1ccc2c(c1)OCO2	1.7	.	.	.	.
COc1cccc(NC(=O)Nc2nc(SC(C)(C)C)ns2)c1	3.3	40.2*	1.5	-0.1	-8.6
Cn1c(CNC(=O)CNC(=O)c2ccccc2F)cc(=O)n(C)c1=O	1.1	-1.1	4.4	1.0	-3.2
Clc1ccccc1-c1nc(C=NN2CCOCC2)c2ccccn12	7.2	.	.	.	.
CN(C(=O)c1cccc(NC(=O)Cc2ccc(NC(=O)C3CCCN(S(=O)(=O)c4cccc([N+](=O)[O-])c4)C3)cc2)c1)C1CCCCC1 (stereo not drawn)	0.8	10.0*	-4.4	1.0	28.3
NS(=O)(=O)c1ccc(NC(=O)CSc2nnc(Cc3cccs3)n2-c2ccccc2)cc1	-5.2	10.3*	-2.7	1.3	2.1
CC[n+]1c(/C=C2\Sc3ccccc3N2C)ccc2cccc(C)c21	23.5*	-3.1	16.2	87.6	12.6
CCOc1ccc(Nc2nc(NCc3ccco3)nc(N)c2[N+](=O)[O-])cc1	8.1	12.1*	3.2	-0.8	2.1
CC(=NNC(=O)c1ccccc1)c1nc2ccccc2n1C	3.4	.	.	.	.

Assay outcomes (PubChem BioAssay)
